In ChEMBL document CHEMBL1153517, “Synthesis and biological evaluation of imidazole thioacetanilides as novel non-nucleoside HIV-1 reverse transcriptase inhibitors” (Bioorg Med Chem, 2009):

Legend:
[1] = system: Human immunodeficiency virus 1; experiment: Antiviral activity against wild type HIV1 by MTT assay; type: functional, organism-based
[2] = system: Human immunodeficiency virus 1; experiment: Antiviral activity against […] HIV1 bearing reverse transcriptase K103/Y181C mutation by MTT assay; type: functional, organism-based
[3] = Selectivity index, ratio of CC50 for human MT4 cells to EC50 for HIV2 ROD; type: toxicity, cell-based; conditions: for selectivity ratio: MT4 cells, read-out: Ratio CC50/EC50; for Ratio CC50/EC50: mt4
In short: (§1)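 Ratio of CC₅₀ to EC₅₀. Both come from a 5-day MTT assay in MT-4 cells, using parallel mock-infected wells and wells infected with the named virus strain (100–300 CCID₅₀), with serial fivefold compound dilutions in triplicate.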

[4] = system: Human immunodeficiency virus 1; experiment: Antiviral activity against HIV1 3B infected in human MT4 cells assessed as virus-induced cytopathic effect by MTT assay; type: functional, organism-based; conditions: Human immunodeficiency virus 1, 3B
In short: (§2)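 MT-4 cells (exponentially growing, resuspended at 6 × 10⁵ cells/mL) are infected with HIV-1 IIIB or HIV-2 ROD stock at 100–300 CCID₅₀. Serial fivefold compound dilutions are added at the start, in triplicate wells. After 5 days, viability is read by MTT reduction at OD540, using the median OD of three wells. EC₅₀ is the concentration giving 50% protection from the viral cytopathic effect.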

[5] = system: Human immunodeficiency virus 2; experiment: Antiviral activity against HIV2 ROD infected in human MT4 cells assessed as virus-induced cytopathic effect by MTT assay; type: functional, organism-based; conditions: Human immunodeficiency virus 2, ISOLATE ROD; in short: as §2
[6] = Cytotoxicity against human MT4 cells by MTT assay; type: cell-based
In short: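 Mock-infected MT-4 cells (6 × 10⁵ cells/mL) are run in parallel triplicate wells with serial fivefold compound dilutions and culture medium in place of virus. After 5 days, MTT formazan is read at OD540, using the median OD of three wells. CC₅₀ is the concentration that cuts absorbance of the mock-infected control by 50%.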

[7] = Selectivity index, ratio of CC50 for human MT4 cells to EC50 for HIV1 3B; type: toxicity, cell-based; conditions: for selectivity ratio: MT4 cells, read-out: Ratio CC50/EC50; for Ratio CC50/EC50: mt4; in short: as §1

Cc1ccc(NC(=O)CSc2nnc(C)n2-c2ccccc2)c(Br)c1
EC50 [1]: 0.1 µM | EC50 [2]: 1.3 µM

Cc1cc(C)c(-n2nnnc2SCC(=O)Nc2ccccc2Cl)c(C)c1
IC50 [1]: 0.005 µM

Cc1ccccc1NC(=O)CSc1nccn1-c1ccc(Cl)cc1
selectivity ratio [3]: < 1 | EC50 [4]: 35.4 µM | EC50 [5]: > 160 µM | CC50 [6]: 160 µM | selectivity ratio [7]: 5

O=C(CSc1nccn1-c1ccc(Cl)cc1)Nc1ccccc1Cl
Ratio CC50/EC50 [3]: Not Active | EC50 [4]: ≥ 11.7 µM | EC50 [5]: > 330 µM | CC50 [6]: > 330 µM | Ratio CC50/EC50 [7]: Not Active

Cc1ccccc1NC(=O)CSc1nccn1-c1cccc2ccccc12
selectivity ratio [3]: < 1 | EC50 [4]: 2.46 µM | EC50 [5]: > 34.6 µM | CC50 [6]: 34.6 µM | selectivity ratio [7]: 14

O=C(CSc1nccn1-c1cccc2ccccc12)Nc1ccccc1F
selectivity ratio [3]: < 1 | EC50 [4]: 1.78 µM | EC50 [5]: > 34.7 µM | CC50 [6]: 34.7 µM | selectivity ratio [7]: 20

Cc1ccc(NC(=O)CSc2nccn2-c2cccc3ccccc23)c(Br)c1
selectivity ratio [3]: < 1 | EC50 [4]: 0.73 µM | EC50 [5]: > 29.4 µM | CC50 [6]: 29.4 µM | selectivity ratio [7]: 40

COc1ccc(-n2ccnc2SCC(=O)Nc2ccccc2C)cc1
Ratio CC50/EC50 [3]: Not Active | EC50 [4]: 155 µM | EC50 [5]: > 354 µM | CC50 [6]: > 354 µM | selectivity ratio [7]: > 2

O=C(CSc1nccn1-c1ccc(Cl)cc1)Nc1ccccc1Br
Ratio CC50/EC50 [3]: Not Active | EC50 [4]: 15.8 µM | EC50 [5]: > 296 µM | CC50 [6]: > 300 µM | selectivity ratio [7]: > 19

Cc1ccc(-n2ccnc2SCC(=O)Nc2ccccc2C)cc1
selectivity ratio [3]: < 1 | EC50 [4]: 30.9 µM | EC50 [5]: > 147 µM | CC50 [6]: 147 µM | selectivity ratio [7]: 5

O=C(CSc1nccn1-c1ccc(Cl)cc1)Nc1ccccc1[N+](=O)[O-]
Ratio CC50/EC50 [3]: Not Active | EC50 [4]: 4.86 µM | EC50 [5]: > 321 µM | CC50 [6]: > 321 µM | selectivity ratio [7]: > 66

COc1ccc(-n2ccnc2SCC(=O)Nc2ccccc2[N+](=O)[O-])cc1
selectivity ratio [3]: < 1 | EC50 [4]: 17.9 µM | EC50 [5]: > 161 µM | CC50 [6]: 161 µM | selectivity ratio [7]: > 9

Cc1ccc(-n2ccnc2SCC(=O)Nc2ccc(C)cc2Br)cc1
selectivity ratio [3]: < 1 | EC50 [4]: > 80.8 µM | EC50 [5]: > 80.8 µM | CC50 [6]: 80.8 µM | selectivity ratio [7]: 66

Cc1ccc(-n2ccnc2SCC(=O)Nc2ccccc2F)cc1
selectivity ratio [3]: < 1 | EC50 [4]: > 37.9 µM | EC50 [5]: > 37.9 µM | CC50 [6]: 37.9 µM | selectivity ratio [7]: < 1

Cc1ccc(-n2ccnc2SCC(=O)Nc2ccccc2Cl)cc1
selectivity ratio [3]: < 1 | EC50 [4]: 4.97 µM | EC50 [5]: > 33.7 µM | CC50 [6]: 33.7 µM | selectivity ratio [7]: 7

O=C(CSc1nccn1-c1cccc2ccccc12)Nc1ccccc1Cl
selectivity ratio [3]: < 1 | EC50 [4]: 0.2 µM | EC50 [5]: > 35.2 µM | CC50 [6]: 35.2 µM | selectivity ratio [7]: 170

O=C(CSc1nccn1-c1cccc2ccccc12)Nc1ccccc1[N+](=O)[O-]
selectivity ratio [3]: < 1 | EC50 [4]: 0.18 µM | EC50 [5]: > 28.8 µM | CC50 [6]: 28.8 µM | selectivity ratio [7]: 162

COc1ccc(-n2ccnc2SCC(=O)Nc2ccccc2F)cc1
Ratio CC50/EC50 [3]: Not Active | EC50 [4]: > 42 µM | EC50 [5]: > 42 µM | CC50 [6]: ≥ 42 µM | Ratio CC50/EC50 [7]: Not Active

COc1ccc(-n2ccnc2SCC(=O)Nc2ccccc2Br)cc1
Ratio CC50/EC50 [3]: Not Active | EC50 [4]: ≥ 18.4 µM | EC50 [5]: > 299 µM | CC50 [6]: > 299 µM

Cc1ccc(-n2ccnc2SCC(=O)Nc2ccccc2Br)cc1
selectivity ratio [3]: < 1 | EC50 [4]: 5.15 µM | EC50 [5]: > 39.3 µM | CC50 [6]: 39.3 µM | selectivity ratio [7]: 8

Cc1ccc(-n2ccnc2SCC(=O)Nc2ccccc2[N+](=O)[O-])cc1
selectivity ratio [3]: < 1 | EC50 [4]: 1.03 µM | EC50 [5]: > 131 µM | CC50 [6]: 131 µM | selectivity ratio [7]: 126

O=C(CSc1nccn1-c1ccc(Cl)cc1)Nc1ccccc1F
Ratio CC50/EC50 [3]: Not Active | EC50 [4]: 43.8 µM | EC50 [5]: > 345 µM | CC50 [6]: > 345 µM | selectivity ratio [7]: > 8

Cc1ccc(NC(=O)CSc2nccn2-c2ccc(Cl)cc2)c(Br)c1
selectivity ratio [3]: < 1 | EC50 [4]: ≥ 55.2 µM | EC50 [5]: > 204 µM | CC50 [6]: 221 µM | selectivity ratio [7]: 64

O=C(CSc1nccn1-c1cccc2ccccc12)Nc1ccccc1Br
selectivity ratio [3]: < 1 | EC50 [4]: 0.64 µM | EC50 [5]: > 30.5 µM | CC50 [6]: 30.5 µM | selectivity ratio [7]: 48

COc1ccc(-n2ccnc2SCC(=O)Nc2ccccc2Cl)cc1
Ratio CC50/EC50 [3]: Not Active | EC50 [4]: 32.3 µM | EC50 [5]: > 334 µM | CC50 [6]: > 334 µM | selectivity ratio [7]: > 10

COc1ccc(-n2ccnc2SCC(=O)Nc2ccc(C)cc2Br)cc1
selectivity ratio [3]: < 1 | EC50 [4]: > 25.8 µM | EC50 [5]: > 25.8 µM | CC50 [6]: 25.8 µM | selectivity ratio [7]: < 1

CC(C)Nc1cccnc1N1CCN(C(=O)c2cc3cc(NS(C)(=O)=O)ccc3[nH]2)CC1 [DELAVIRDINE]
CC50 [6]: > 3.83 µM | selectivity ratio [7]: > 12

O=C1Nc2ccc(Cl)cc2[C@@](C#CC2CC2)(C(F)(F)F)O1 [EFAVIRENZ]
CC50 [6]: > 6.34 µM | selectivity ratio [7]: > 1430

Cc1ccnc2c1NC(=O)c1cccnc1N2C1CC1 [NEVIRAPINE]
CC50 [6]: > 15 µM

Cc1cn([C@H]2C[C@H](N=[N+]=[N-])[C@@H](CO)O2)c(=O)[nH]c1=O [ZIDOVUDINE]
CC50 [6]: > 93.5 µM | selectivity ratio [7]: > 6190
